Source: ChEMBL document CHEMBL1138292, “Discovery of a tetrazole-based growth hormone secretagogue: 4-(hydroxybutyl)carbamic acid 2-{5-[1-(2-amino-2-methylpropionylamino)-2- benzyloxyethyl]tetrazol-1-yl}ethyl ester (BMS-317180)” (J Med Chem, 2007)
Values belong to the molecule of their own block, whether it stands above or below them. Calls of active or inactive are those of the source. The rule behind the calls is not given here.

Tests used:
[1] = biological target: Growth hormone secretagogue receptor type 1 (Homo sapiens, UniProt Q92847); assay: Intrinsic activity at human GHS receptor in H4 glioma cells assessed by measuring intracellular calcium concentration by FLIPR assay; type: functional, cell-based
Sequence of Growth hormone secretagogue receptor type 1 (Q92847 whole entry): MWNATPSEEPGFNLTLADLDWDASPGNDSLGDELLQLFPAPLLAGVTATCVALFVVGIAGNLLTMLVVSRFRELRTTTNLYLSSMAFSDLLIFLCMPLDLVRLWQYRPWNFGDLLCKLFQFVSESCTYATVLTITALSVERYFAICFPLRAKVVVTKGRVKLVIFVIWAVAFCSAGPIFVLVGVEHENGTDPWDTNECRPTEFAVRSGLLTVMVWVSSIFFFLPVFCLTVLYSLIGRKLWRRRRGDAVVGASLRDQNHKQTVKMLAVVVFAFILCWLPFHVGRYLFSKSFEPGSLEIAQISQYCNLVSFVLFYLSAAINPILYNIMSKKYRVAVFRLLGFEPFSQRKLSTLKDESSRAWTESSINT
Method in brief: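 H4 glioma cells with endogenous human GHS receptor expression enhanced by RAGE activation. Agonist-stimulated intracellular calcium mobilization read with a calcium-sensitive fluorescent probe in FLIPR.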

[2] = Bioavailability in rat; type: ADME, organism-based; conditions: in vivo
[3] = Half life in Beagle dog at 10 umol/kg, po; type: ADME, organism-based, Canis lupus familiaris; conditions: in vivo
Method in brief: (§1)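 Fasted animals (rat, cynomolgus monkey, beagle dog) given single oral doses of 15, 10 and 10 µmol/kg respectively; intravenous reference dose 5 µmol/kg in all species. Oral bioavailability, half-life and plasma clearance derived from the plasma profiles.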

[4] = Plasma clearance in rat at 15 umol/kg, po; type: ADME, organism-based; method in brief: as §1
[5] = Solubility at pH 4; type: physicochemical; conditions: buffer
[6] = system: Macaca fascicularis; assay: Plasma clearance in monkey at 10 umol/kg, po; conditions: cynomolgus monkey
[7] = system: Hepatocyte; assay: Toxicity in human hepatocytes upto 250 ug/mL; type: cell-based
Method in brief: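 Human hepatocyte hepatotoxicity assay run at concentrations up to 250 µg/mL.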

[8] = system: Macaca fascicularis; assay: Bioavailability in monkey at 10 umol/kg, po; conditions: cynomolgus monkey, in vivo
[9] = Half life in rat at 15 umol/kg, po; type: ADME, organism-based; conditions: in vivo; method in brief: as §1
[10] = system: Canis familiaris; assay: Increase in plasma growth hormone level in Beagle dog at 0.52 to 52.3 umol/kg, po; type: functional, organism-based; conditions: Canis lupus familiaris
Method in brief: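 Conscious beagle dogs given single oral doses of 0.52 to 52.3 µmol/kg, water as vehicle control; plasma GH followed over a 4 h time course.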

[11] = system: Macaca fascicularis; assay: Half life in monkey at 10 umol/kg, po; conditions: cynomolgus monkey, in vivo
[12] = Bioavailability in rat at 15 umol/kg, po; type: ADME, organism-based; conditions: in vivo; method in brief: as §1
[13] = Bioavailability in Beagle dog at 10 umol/kg, po; type: ADME, organism-based, Canis lupus familiaris; conditions: in vivo; method in brief: as §1
[14] = system: Rattus norvegicus; assay: Increase in plasma growth hormone level in iv dosed Wistar rat after 15 mins by radioimmunoassay; type: functional; conditions: 0.25 h
Method in brief: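 Anesthetized rats, groups of five, dosed iv in 10% ethanol, […] saline (v/v) vehicle at 10 mL/kg. Abdominal aorta blood sampled at 15 min; plasma rat GH measured by a modified radioimmunoassay kit.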

[15] = biological target: Cytochrome P450 2D6 (Homo sapiens, UniProt P10635); assay: Inhibition of CYP2D6; type: ADME
Sequence of Cytochrome P450 2D6 (P10635 whole entry): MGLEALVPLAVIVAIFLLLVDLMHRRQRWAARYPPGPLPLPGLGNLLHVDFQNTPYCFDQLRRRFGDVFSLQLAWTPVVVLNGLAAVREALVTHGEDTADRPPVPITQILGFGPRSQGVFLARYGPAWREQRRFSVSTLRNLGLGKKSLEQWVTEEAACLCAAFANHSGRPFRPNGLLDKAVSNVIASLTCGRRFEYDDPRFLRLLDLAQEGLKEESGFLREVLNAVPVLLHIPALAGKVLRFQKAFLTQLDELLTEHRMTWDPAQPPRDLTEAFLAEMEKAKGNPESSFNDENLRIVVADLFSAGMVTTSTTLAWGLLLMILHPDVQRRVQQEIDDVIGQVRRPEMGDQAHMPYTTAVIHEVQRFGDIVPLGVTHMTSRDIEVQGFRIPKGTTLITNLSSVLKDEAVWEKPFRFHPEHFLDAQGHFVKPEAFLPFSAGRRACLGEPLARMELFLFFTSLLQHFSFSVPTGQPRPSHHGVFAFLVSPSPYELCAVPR

[16] = biological target: T1, Cytochrome P450 1A2 (Homo sapiens, UniProt P05177); assay: Inhibition of CYP1A2; type: ADME
T1 sequence (P05177 whole entry): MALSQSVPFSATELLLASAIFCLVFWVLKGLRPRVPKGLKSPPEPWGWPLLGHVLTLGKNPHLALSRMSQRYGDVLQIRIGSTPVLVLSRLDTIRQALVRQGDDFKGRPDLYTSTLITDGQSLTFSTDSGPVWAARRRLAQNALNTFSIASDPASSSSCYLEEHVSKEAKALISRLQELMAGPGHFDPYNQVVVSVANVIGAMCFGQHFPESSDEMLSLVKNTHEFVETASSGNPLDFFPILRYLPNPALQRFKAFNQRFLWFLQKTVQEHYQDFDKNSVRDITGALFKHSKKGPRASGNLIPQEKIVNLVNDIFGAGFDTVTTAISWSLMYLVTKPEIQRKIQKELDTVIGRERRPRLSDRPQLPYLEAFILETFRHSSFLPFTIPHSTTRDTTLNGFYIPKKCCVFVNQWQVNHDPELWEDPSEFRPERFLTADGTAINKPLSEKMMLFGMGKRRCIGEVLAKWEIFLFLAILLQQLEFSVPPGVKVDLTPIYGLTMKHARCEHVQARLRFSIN

[17] = system: Canis familiaris; assay: Plasma clearance in Beagle dog at 10 umol/kg, po; type: ADME, organism-based, Canis lupus familiaris; conditions: in vivo; method in brief: as §1
[18] = biological target: Cytochrome P450 2C9 (Homo sapiens, UniProt P11712); assay: Inhibition of CYP2C9; type: ADME
Sequence of Cytochrome P450 2C9 (P11712 whole entry): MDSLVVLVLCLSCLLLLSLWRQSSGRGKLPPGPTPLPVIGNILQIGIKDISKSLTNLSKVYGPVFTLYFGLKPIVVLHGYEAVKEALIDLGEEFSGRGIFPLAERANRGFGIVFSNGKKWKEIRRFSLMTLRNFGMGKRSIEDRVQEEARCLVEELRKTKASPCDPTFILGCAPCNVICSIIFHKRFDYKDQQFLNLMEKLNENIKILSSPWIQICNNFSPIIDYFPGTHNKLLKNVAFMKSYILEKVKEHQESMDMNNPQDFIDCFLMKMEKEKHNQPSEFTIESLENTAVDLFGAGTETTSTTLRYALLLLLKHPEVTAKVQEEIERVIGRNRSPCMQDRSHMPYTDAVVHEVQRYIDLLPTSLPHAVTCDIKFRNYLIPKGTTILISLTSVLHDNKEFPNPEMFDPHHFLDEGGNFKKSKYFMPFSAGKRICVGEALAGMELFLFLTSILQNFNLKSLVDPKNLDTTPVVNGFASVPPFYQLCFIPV

[19] = system: Salmonella typhimurium; assay: Mutagenic effect on Salmonella Typhimurium TA98 by Ames test; type: toxicity, organism-based; conditions: salmonella enterica subsp. enterica serovar typhimurium
[20] = biological target: Cytochrome P450 2C19 (Homo sapiens, UniProt P33261); assay: Inhibition of CYP2C19; type: ADME
Sequence of Cytochrome P450 2C19 (P33261 whole entry): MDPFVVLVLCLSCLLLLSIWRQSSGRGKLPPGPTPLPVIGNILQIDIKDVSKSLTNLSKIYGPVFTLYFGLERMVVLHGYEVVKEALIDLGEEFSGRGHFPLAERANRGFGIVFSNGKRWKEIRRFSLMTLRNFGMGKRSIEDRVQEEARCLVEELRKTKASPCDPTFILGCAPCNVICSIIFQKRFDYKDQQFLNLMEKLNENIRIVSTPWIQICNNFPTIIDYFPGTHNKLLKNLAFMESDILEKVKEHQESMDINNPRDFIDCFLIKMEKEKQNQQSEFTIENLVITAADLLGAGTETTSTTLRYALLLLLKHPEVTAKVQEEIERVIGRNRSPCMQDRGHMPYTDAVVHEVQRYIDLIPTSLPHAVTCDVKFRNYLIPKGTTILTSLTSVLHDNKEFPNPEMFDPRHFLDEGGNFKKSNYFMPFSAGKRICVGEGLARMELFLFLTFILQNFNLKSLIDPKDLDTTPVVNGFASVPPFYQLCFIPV

[21] = biological target: Cytochrome P450 3A4 (Homo sapiens, UniProt P08684); assay: Inhibition of CYP3A4; type: ADME
Sequence of Cytochrome P450 3A4 (P08684 whole entry): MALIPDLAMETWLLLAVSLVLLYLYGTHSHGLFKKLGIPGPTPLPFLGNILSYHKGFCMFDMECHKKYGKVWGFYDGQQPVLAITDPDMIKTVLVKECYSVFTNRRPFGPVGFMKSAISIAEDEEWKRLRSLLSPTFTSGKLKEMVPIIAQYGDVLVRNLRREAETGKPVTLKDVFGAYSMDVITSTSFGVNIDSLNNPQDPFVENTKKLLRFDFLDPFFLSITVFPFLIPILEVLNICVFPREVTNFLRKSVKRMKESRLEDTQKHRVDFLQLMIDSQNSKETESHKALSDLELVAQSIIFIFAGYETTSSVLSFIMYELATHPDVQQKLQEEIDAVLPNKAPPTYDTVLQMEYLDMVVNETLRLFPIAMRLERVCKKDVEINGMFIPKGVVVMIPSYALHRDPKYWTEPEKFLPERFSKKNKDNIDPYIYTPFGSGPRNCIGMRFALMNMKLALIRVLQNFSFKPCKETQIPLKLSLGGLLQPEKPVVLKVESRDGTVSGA

[22] = system: Salmonella typhimurium; assay: Mutagenic effect on Salmonella Typhimurium TA100 by Ames test; type: toxicity, organism-based; conditions: salmonella enterica subsp. enterica serovar typhimurium

Structure (SMILES): CC(=O)N[C@@H]1CCN(C(=O)OCCn2nnnc2[C@@H](COCc2ccccc2)NC(=O)C(C)(C)N)C1
EC50 [1]: 3.3 nM
bioavailability [2]: < 5%

Structure (SMILES): CC1(O)CCN(C(=O)OCCn2nnnc2[C@@H](COCc2ccccc2)NC(=O)C(C)(C)N)C1 (stereo partly drawn)
EC50 [1]: 10.1 nM

Structure (SMILES): CN(CCCCO)C(=O)OCCn1nnnc1[C@@H](COCc1ccccc1)NC(=O)C(C)(C)N
EC50 [1]: 3.8 nM

Structure (SMILES): CC(C)(N)C(=O)N[C@H](COCc1ccccc1)c1nnnn1CCOC(=O)NC[C@H]1CCCO1
EC50 [1]: 9.5 nM

Structure (SMILES): CC(C)(N)C(=O)N[C@H](COCc1ccccc1)c1nnnn1CCOC(=O)N1CC[C@@H](O)C1
EC50 [1]: 1 nM

Structure (SMILES): CC(C)(N)C(=O)N[C@H](COCc1ccccc1)c1nnnn1CCOC(=O)NCCCCCO
EC50 [1]: 14.6 nM

Structure (SMILES): CC(C)(N)C(=O)N[C@H](COCc1ccccc1)c1nnnn1CCOC(=O)NCCCCO
half-life [3]: 2.3 h
CL/F [4]: 213 mL/min/kg
solubility [5]: > 100 mg/mL
EC50 [1]: 1.9 nM
CL/F [6]: 37 mL/min/kg
Activity [7]: Non-toxic
bioavailability [8]: 12%
half-life [9]: 0.7 h
Activity [10]: Active
half-life [11]: 1.1 h
bioavailability [12]: 9%
bioavailability [13]: 40%
ED50 [14]: 0.08 µmol/kg
IC50 [15]: > 100000 nM
IC50 [16]: > 100000 nM
clearance [17]: 21 mL/min/kg
IC50 [18]: > 100000 nM
Activity [19]: Non-toxic
IC50 [20]: > 100000 nM
IC50 [21]: > 100000 nM
Activity [22]: Non-toxic

Second part, the molecule after the results:

EC50 [1]: 3 nM
Structure (SMILES): CC(C)(N)C(=O)N[C@H](COCc1ccccc1)c1nnnn1CCOC(=O)NCCO

EC50 [1]: 82.5 nM
Structure (SMILES): CC(=O)NCCCCNC(=O)OCCn1nnnc1[C@@H](COCc1ccccc1)NC(=O)C(C)(C)N

EC50 [1]: 7.9 nM
Structure (SMILES): CC(C)(N)C(=O)N[C@H](COCc1ccccc1)c1nnnn1CCOC(=O)NCCc1cccc(O)c1

EC50 [1]: 45.3 nM
Structure (SMILES): CC(C)(N)C(=O)N[C@H](COCc1ccccc1)c1nnnn1CCOC(=O)NCCCn1ccnc1

EC50 [1]: 5.5 nM
Structure (SMILES): CC(C)(N)C(=O)N[C@H](COCc1ccccc1)c1nnnn1CCOC(=O)NCCCO
